In ChEMBL document CHEMBL5653631, “A Potent and Selective ULK1 Inhibitor Suppresses Autophagy and Sensitizes Cancer Cells to Nutrient Stress” (iScience, 2018) one finds fold change (FC) and inhibition data, which are given here for 3 compounds.

The target in assay [1] is T1, Interleukin-1 receptor-associated kinase 4 (Homo sapiens) (UniProt Q9NWZ3).
T1 sequence (whole entry): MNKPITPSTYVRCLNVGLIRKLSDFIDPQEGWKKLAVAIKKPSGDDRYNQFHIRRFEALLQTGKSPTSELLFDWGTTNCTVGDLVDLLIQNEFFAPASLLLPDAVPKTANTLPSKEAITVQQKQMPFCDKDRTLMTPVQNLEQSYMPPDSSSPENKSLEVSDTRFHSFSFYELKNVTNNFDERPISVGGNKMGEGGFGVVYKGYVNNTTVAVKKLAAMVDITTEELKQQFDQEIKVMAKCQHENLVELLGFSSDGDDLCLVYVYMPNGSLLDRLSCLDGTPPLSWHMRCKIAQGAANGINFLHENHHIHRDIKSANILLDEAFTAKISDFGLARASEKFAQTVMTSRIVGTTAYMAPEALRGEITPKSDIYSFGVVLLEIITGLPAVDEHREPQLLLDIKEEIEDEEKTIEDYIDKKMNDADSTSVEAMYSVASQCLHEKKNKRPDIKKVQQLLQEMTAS
Nature of the assay: Inhibition of human recombinant IRAK4 at 15 nM related to control ULK1.

Assay [2] has as its target T2, Ephrin type-B receptor 1 (Homo sapiens) (UniProt P54762).
T2 sequence (whole entry): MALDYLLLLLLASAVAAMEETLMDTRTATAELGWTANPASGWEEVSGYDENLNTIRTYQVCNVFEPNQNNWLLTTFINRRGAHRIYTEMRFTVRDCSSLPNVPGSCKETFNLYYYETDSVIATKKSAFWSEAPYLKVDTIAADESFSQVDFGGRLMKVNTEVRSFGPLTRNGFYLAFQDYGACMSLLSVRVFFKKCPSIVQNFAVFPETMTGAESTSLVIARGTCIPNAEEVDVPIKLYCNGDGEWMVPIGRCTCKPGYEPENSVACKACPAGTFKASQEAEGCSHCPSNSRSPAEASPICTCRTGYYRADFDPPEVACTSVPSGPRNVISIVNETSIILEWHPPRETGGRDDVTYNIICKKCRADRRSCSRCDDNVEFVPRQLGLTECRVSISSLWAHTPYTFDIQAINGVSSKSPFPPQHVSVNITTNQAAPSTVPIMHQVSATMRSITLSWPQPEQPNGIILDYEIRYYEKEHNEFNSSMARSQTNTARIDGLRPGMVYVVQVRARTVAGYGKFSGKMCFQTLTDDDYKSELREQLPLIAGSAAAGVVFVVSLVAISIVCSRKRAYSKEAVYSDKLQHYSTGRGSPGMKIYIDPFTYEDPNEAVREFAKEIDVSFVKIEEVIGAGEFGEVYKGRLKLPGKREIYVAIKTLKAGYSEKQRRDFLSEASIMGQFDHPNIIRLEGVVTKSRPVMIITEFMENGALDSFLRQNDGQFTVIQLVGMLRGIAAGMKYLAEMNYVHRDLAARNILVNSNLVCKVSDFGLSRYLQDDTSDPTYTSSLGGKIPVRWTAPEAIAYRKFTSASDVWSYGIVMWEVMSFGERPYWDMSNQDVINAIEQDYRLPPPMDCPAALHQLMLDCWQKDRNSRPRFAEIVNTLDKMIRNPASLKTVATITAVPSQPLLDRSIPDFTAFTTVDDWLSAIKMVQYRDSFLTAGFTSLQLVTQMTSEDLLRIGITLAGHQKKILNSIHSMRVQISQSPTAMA
Nature of the assay: Inhibition of human recombinant EphB1 at 15 nM in presence of ATP by radiometric assay relative to control.

The target of assay [3] is Tyrosine-protein kinase CSK (Homo sapiens) (UniProt P41240). Nature of the assay: Inhibition of human recombinant CSK at 15 nM in presence of ATP by radiometric assay relative to control.
The target in assay [4] is T3, Serine/threonine-protein kinase Nek2 (Homo sapiens) (UniProt P51955).
T3 sequence (whole entry): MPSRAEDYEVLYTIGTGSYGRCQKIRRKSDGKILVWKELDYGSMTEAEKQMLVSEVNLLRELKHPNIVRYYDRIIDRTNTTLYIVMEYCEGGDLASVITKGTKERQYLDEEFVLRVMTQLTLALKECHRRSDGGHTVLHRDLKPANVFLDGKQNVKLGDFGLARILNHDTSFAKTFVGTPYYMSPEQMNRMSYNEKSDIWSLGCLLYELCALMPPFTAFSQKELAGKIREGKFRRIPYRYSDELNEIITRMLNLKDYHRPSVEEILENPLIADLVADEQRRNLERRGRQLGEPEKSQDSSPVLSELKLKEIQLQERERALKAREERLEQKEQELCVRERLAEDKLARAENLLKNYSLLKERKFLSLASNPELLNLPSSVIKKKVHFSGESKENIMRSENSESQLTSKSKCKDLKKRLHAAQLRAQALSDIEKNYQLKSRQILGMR
Nature of the assay: Inhibition of human recombinant NEK2 at 40 nM in presence of ATP by radiometric assay relative to control.

Assay [5] addresses Leukocyte tyrosine kinase receptor (Homo sapiens) (UniProt P29376). Nature of the assay: Inhibition of human recombinant LTK at 40 nM related to control ULK1.
For assay [6], the target named is T4, Aurora kinase A (Homo sapiens) (UniProt O14965).
T4 sequence (whole entry): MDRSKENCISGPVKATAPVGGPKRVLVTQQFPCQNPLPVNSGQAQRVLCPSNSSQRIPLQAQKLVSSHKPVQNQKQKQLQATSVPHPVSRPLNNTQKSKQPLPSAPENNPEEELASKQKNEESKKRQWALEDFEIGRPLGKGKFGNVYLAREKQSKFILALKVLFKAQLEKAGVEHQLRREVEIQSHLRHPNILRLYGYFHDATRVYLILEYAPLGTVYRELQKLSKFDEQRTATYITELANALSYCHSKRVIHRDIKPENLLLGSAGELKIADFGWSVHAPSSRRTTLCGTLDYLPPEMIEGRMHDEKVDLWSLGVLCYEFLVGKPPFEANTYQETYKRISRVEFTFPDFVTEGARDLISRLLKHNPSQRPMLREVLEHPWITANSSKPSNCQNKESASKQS
Nature of the assay: Inhibition of human recombinant AurA at 500 nM in presence of ATP by radiometric assay relative to control. In short, it runs like this: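 Panel of 327 recombinant human kinases, each assayed in vitro by radiometric activity assay in duplicate at a single inhibitor concentration per compound, chosen with reference to its ULK1 inhibition. Activity remaining was expressed as percent of vehicle control, and percent inhibition was calculated as 100 minus percent activity remaining.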

Assay [7] addresses MAP kinase-activated protein kinase 2 (Homo sapiens) (UniProt P49137). Nature of the assay: Inhibition of human recombinant MAPKAPK2 at 500 nM in presence of ATP by radiometric assay relative to control.

Sequence of Tyrosine-protein kinase CSK (Homo sapiens) (P41240 2-450 limits assumed): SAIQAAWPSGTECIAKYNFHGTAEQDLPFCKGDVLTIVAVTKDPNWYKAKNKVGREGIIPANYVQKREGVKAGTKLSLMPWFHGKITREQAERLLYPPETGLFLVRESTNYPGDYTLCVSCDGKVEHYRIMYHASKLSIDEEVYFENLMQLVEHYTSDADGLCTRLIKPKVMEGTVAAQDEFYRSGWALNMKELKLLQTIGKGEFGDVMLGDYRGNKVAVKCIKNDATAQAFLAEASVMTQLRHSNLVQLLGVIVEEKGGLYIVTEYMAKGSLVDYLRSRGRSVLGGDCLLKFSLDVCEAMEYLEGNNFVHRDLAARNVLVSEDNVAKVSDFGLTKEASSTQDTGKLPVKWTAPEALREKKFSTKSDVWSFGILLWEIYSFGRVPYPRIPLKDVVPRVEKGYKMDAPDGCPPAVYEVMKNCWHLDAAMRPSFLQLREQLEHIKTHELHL
Sequence of MAP kinase-activated protein kinase 2 (Homo sapiens) (P49137 whole entry, looked up): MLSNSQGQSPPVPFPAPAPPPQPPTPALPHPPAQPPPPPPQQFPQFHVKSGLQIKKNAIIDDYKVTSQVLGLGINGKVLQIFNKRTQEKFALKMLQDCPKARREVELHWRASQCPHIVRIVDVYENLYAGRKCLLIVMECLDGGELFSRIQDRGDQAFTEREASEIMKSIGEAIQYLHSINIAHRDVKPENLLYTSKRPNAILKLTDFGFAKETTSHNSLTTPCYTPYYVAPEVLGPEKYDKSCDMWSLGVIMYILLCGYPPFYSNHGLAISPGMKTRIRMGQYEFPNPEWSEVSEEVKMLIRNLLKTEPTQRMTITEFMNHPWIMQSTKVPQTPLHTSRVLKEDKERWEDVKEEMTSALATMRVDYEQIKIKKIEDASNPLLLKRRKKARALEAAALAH
Sequence of Leukocyte tyrosine kinase receptor (Homo sapiens) (P29376 whole entry): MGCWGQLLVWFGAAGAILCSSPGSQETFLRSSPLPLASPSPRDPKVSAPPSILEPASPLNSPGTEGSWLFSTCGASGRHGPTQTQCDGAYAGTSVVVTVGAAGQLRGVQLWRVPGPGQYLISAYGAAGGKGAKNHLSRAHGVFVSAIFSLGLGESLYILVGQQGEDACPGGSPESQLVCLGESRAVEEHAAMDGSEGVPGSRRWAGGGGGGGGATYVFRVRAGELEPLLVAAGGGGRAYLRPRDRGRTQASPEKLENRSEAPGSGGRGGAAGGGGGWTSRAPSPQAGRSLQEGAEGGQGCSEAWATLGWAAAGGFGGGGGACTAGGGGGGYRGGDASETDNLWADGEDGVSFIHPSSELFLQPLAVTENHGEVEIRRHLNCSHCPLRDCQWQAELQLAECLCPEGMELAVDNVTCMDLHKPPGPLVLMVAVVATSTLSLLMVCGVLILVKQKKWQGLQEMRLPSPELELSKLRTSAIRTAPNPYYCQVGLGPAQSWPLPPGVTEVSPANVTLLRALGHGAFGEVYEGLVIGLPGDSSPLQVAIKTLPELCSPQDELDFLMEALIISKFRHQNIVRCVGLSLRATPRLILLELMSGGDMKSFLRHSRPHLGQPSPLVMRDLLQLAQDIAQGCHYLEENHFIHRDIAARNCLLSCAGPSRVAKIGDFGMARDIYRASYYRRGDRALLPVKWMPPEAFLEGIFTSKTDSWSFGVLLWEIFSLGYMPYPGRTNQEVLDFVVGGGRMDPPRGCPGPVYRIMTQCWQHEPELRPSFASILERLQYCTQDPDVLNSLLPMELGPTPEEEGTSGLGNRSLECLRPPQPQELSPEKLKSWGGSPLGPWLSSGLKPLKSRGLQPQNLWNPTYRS

Consider `CC(C)[C@H](NC(=O)c1cc(-c2cnn3cc(-c4ccc(OCCN5CCCCC5)cc4)cnc23)cs1)C(F)(F)F`, for which the fold change (FC) in assay [1] is 0. Also, the inhibition in assay [2] and in assay [3] was 12% throughout.
`O=C(N[C@@H](C1CC1)C(F)(F)F)c1cc(-c2cnn3cc(-c4ccc(F)cc4)cnc23)cs1`: the inhibition in assay [4] was determined as 0%. Also, in assay [5], the fold change (FC) came out at 0.
`CNC(=O)c1ccccc1Oc1nc(Nc2cc(OC)c(OC)c(OC)c2)ncc1Br`: the inhibition was determined as 80% in assay [6] and 0% in assay [7].
